Laboratory results taken from PMC9260726 (ACS Infectious Diseases, 2022).

Assays:
[1] = tested on: VSV-G protein pseudotyped particles; assay type: cell-based, vesicular stomatitis virus
[2] = tested on: SARS-CoV-1 S pseudotyped particles; assay type: cell-based
[3] = tested on: SARS-CoV-2 S pseudotyped particles; assay type: cell-based
SARS-CoV-2 USA-WA1/2020 = assay type: cell-based
[4] = tested on: SARS-CoV-2 BetaCoV/Germany/BavPat1/2020; test: Time-of-addition assay in Vero CCL81, plaque assay; assay type: cell-based
[5] = tested on: SARS-CoV-2 negative-stranded viral RNA; test: In vitro transcribed viral RNA replication assay, negative-stranded RNA RT-qPCR; assay type: cell-based
[6] = tested on: SARS-CoV-2 nucleoprotein and spike protein; assay type: cell-based
Vero E6 = details: Vero E6, conditions of the antiviral assay, 16 h
[7] = tested on: SARS-CoV-2 BetaCoV/Germany/BavPat1/2020; assay type: cell-based
Vero CCL81 cells = details: 1 μM, 18 h
SARS-CoV-2 dsRNA = assay type: cell-based
[8] = tested on: SARS-CoV-2 BetaCoV/Germany/BavPat1/2020; assay type: cell-based; remark: listed apart in the source
ACE2 = ACE2 immunoblot analysis in Vero E6; assay type: cell-based, monkey; details: Vero E6, after 24 h
HeLa-hACE2 = details: HeLa-hACE2, conditions of the antiviral assay, 16 h
[9] = tested on: ocular angiogenic disease models; details: 0.25 mg/kg; cited from earlier work
[10] = tested on: human pneumocyte-like cells; test: Pneumocyte-like cell MTT viability assay; assay type: cell-based; details: 10 μM, 48 h, uninfected
How it was run: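 Human pneumocyte-like cells derived from H9 embryonic stem cells, used on day nine of differentiation. An uninfected duplicate set received the same drug concentrations as the antiviral set. After 48 h at 37 °C, viability was read by MTT assay. Viability was expressed as a percentage of the DMSO control, in triplicate.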

[11] = tested on: SARS-CoV-2 BetaCoV/Germany/BavPat1/2020; assay type: cell-based; details: effect only at 10 μM, less potent than Apra S4
SARS-CoV-2 = details: COVID-19 patients; cited from earlier work

Q: For `Cc1cccc(/C=N/Nc2cc(N3CCOCC3)nc(OCCc3ccccn3)n2)c1` [Apilimod, apilimod, reference compound], which VSV-G-mediated entry [1] is on record?
A: Its VSV-G-mediated entry is “None of the compounds impacted”.

Q: And the “viral entry of SARS-CoV-1 S pseudotyped particles (luciferase)” value [2]?
A: The value was “inhibited viral entry”.

Q: What about the “viral entry of SARS-CoV-2 S pseudotyped particles (luciferase)” value [3] of the same compound?
A: The value was “inhibited viral entry”.

Q: And the “cytotoxic effect (WST-8)” value (Vero E6 cells)?
A: The value was “No cytotoxic effect was observed”.

Q: What does the source list for `CC[C@H](C)[C@H]1C(=O)N2CCC[C@H]2C(=O)O[C@H](C(C)(C)C)C[C@@H](C)C[C@H](O)[C@H](C)C2=N[C@@H](CCC(=O)N[C@@H](Cc3ccc(OC)cc3)C(=O)N(C)[C@@H](C)C(=O)N1C)CS2` [Apra S4, apratoxin S4]?
A: viral replication in human pneumocyte-like cells (SARS-CoV-2 USA-WA1/2020): significantly decreased viral replication; antiviral activity by time of addition [4]: did not lose its antiviral activity even if added 2 h after infection; VSV-G-mediated entry [1]: None of the compounds impacted; negative-strand viral RNA [5]: reduced the negative-strand RNA; nucleoprotein signal intensity in infected cells [6]: increased; number of infected cells (N or S positive) [6]: significantly reduced number of infected cells; spike protein staining intensity in infected cells [6]: significantly reduced; viral protein expression at the cell surface (nucleoprotein and spike) [6]: inhibitory effect of Apra S4 was even more pronounced; cytotoxicity (Vero E6): Cytotoxicity was not observed; reduction in infectious virus titers in the supernatant [7]: more than 100 fold; cytotoxic effects (CellTiter-Glo) (Vero CCL81 cells): not due to cytotoxic effects; dsRNA intermediates in infected cells (SARS-CoV-2 dsRNA): strongly reduced; viral entry of SARS-CoV-1 S pseudotyped particles (luciferase) [2]: slightly enhanced infection; SARS-CoV-2 multicycle growth [8]: strongly reduced; virus titers ([8]; […], below limit of detection): < 100 PFU/mL; concentration giving decreased ACE2 protein levels (ACE2): ≥ 1 µM; cytotoxicity (HeLa-hACE2): Cytotoxicity was not observed; viral entry of SARS-CoV-2 S pseudotyped particles (luciferase) [3]: slightly enhanced infection; efficacy in ocular angiogenic disease models in vivo [9]: exquisite efficacy; toxicity in ocular angiogenic disease models in vivo [9]: without toxicity or histological abnormalities; cytotoxic effect (WST-8) (Vero E6 cells): No cytotoxic effect was observed; cytotoxicity in pneumocyte-like cells [10]: No cytotoxicity

Q: Which SARS-CoV-2 growth [11] does the source give for `CC1(C)C(N(O)C(=O)Nc2ccc(Cl)cc2)N(c2ccc(Cl)cc2)C(=O)N1CC(=O)N/N=C/C=C/c1ccc([N+](=O)[O-])o1` (stereo not drawn) [Eeyarestatin I, eeyarestatin I] here?
A: The SARS-CoV-2 growth was “inhibited SARS-CoV-2 in a dose-dependent manner”.

Q: For `CC(C)C(=O)OC[C@H]1O[C@@H](n2ccc(NO)nc2=O)[C@H](O)[C@@H]1O` [molnupiravir], which “reduction of the rate of hospitalizations and death” value (SARS-CoV-2) is on record?
A: Its value is 30%.

Q: What does the source list for `CCC(CC)COC(=O)[C@H](C)N[P@](=O)(OC[C@H]1O[C@@](C#N)(c2ccc3c(N)ncnn23)[C@H](O)[C@@H]1O)Oc1ccccc1` [remdesivir, reference compound]?
A: SARS-CoV-2 multicycle growth [8]: less potent; cytotoxicity in pneumocyte-like cells [10]: No cytotoxicity
